Measurements reported in ChEMBL document CHEMBL1240399 (Antimicrob Agents Chemother, 2010).
pIC50: −log10 of the molar value. Converted amounts (≈) assume the structure as drawn.

Columns and labels:
Escherichia coli [1] = experiment: Antibacterial activity against Escherichia coli DH5alpha pB-ges-1; format: functional
Escherichia coli [2] = experiment: Antibacterial activity against Escherichia coli DH5alpha; format: functional
Escherichia coli [3] = experiment: Antibacterial activity against Escherichia coli DH5alpha pB-ges-13 plasmid; format: functional
Pseudomonas aeruginosa [4] = experiment: Antibacterial activity against Pseudomonas aeruginosa NL68 expressing GES-13 beta lactamase; format: functional
Escherichia coli [5] = experiment: microbe, parasite or virus in culture; settings: DH5alpha
Pseudomonas aeruginosa [6] = experiment: Antibacterial activity against Pseudomonas aeruginosa NL68 expressing GES-13 beta lactamase in presence of 4 ug/ml Tazobactam; format: functional
Escherichia coli [7] = experiment: microbe, parasite or virus in culture; settings: DH5alpha; remark: listed apart in the source
Escherichia coli [8] = experiment: microbe, parasite or virus in culture; settings: DH5alpha; remark: listed apart in the source
Escherichia coli [9] = experiment: Antibacterial activity against Escherichia coli DH5alpha pB-ges-13 plasmid in presence of 2 ug/ml clavulanic acid; format: functional
Escherichia coli [10] = experiment: Antibacterial activity against Escherichia coli DH5alpha pB-ges-1in presence of 2 ug/ml clavulanic acid; format: functional
Escherichia coli [11] = experiment: Antibacterial activity against Escherichia coli DH5alpha in presence of 2 ug/ml clavulanic acid; format: functional
Pseudomonas aeruginosa [12] = experiment: microbe, parasite or virus in culture; settings: NL68
Beta-lactamase GES-13 = Beta-lactamase GES-13 (Pseudomonas aeruginosa, UniProt D1MIX9); experiment: Inhibition of Pseudomonas aeruginosa GES-13 beta lactamase
How it was run: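 GES-13 purified from E. coli DH5α carrying pB-ges13: sonicated in 20 mM Tris pH 8.0, then Q-Sepharose and S-Sepharose chromatography, >95% pure by SDS-PAGE. Enzyme preincubated with a range of inhibitor concentrations for 3 min at 30°C. Residual hydrolysis of 100 μM cephalothin reporter followed spectrophotometrically. Value given as IC50.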

Chain of Beta-lactamase GES-13 (D1MIX9 whole entry): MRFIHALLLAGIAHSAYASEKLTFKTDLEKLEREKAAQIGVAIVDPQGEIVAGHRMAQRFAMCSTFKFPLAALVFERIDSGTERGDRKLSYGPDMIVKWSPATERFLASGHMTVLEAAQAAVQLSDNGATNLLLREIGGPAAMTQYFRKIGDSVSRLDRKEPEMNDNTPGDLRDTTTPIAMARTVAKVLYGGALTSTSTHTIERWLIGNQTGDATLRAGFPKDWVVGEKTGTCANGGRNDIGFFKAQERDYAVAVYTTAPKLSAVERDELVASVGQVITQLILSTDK

CO/N=C(\C(=O)N[C@@H]1C(=O)N2C(C(=O)O)=C(COC(N)=O)CS[C@H]12)c1ccco1 [CEFUROXIME]
MIC (Escherichia coli [1]): ≥ 512 µg/mL
MIC (Escherichia coli [2]): 2 µg/mL (≈ 4.71 µM)
MIC (Escherichia coli [3]): ≥ 512 µg/mL

C[C@H]1[C@H](NC(=O)/C(=N\OC(C)(C)C(=O)O)c2csc(N)n2)C(=O)N1S(=O)(=O)O [AZTREONAM]
MIC (Escherichia coli [1]): 1 µg/mL (≈ 2.3 µM)
MIC (Escherichia coli [3]): 8 µg/mL (≈ 18.4 µM)

CCN1CCN(C(=O)N[C@@H](C(=O)N[C@@H]2C(=O)N3[C@@H]2SC(C)(C)[C@@H]3C(=O)O)c2ccccc2)C(=O)C1=O [PIPERACILLIN]
MIC (Pseudomonas aeruginosa [4]): 256 µg/mL (≈ 495 µM)
MIC (Escherichia coli [1]): 64 µg/mL (≈ 124 µM)
MIC (Escherichia coli [2]): 1 µg/mL (≈ 1.93 µM)
MIC (Escherichia coli [3]): 64 µg/mL (≈ 124 µM)
MIC (Escherichia coli [5]): 0.5 µg/mL (≈ 0.966 µM)
MIC (Pseudomonas aeruginosa [6]): 128 µg/mL
MIC (Escherichia coli [7]): 16 µg/mL (≈ 30.9 µM)
MIC (Escherichia coli [8]): 2 µg/mL (≈ 3.86 µM)

CO[C@@]1(NC(=O)Cc2cccs2)C(=O)N2C(C(=O)O)=C(COC(N)=O)CS[C@@H]21 [CEFOXITIN]
MIC (Escherichia coli [1]): 8 µg/mL (≈ 18.7 µM)
MIC (Escherichia coli [2]): 4 µg/mL (≈ 9.36 µM)
MIC (Escherichia coli [3]): 8 µg/mL (≈ 18.7 µM)

CC1(C)S[C@@H]2[C@H](NC(=O)[C@H](C(=O)O)c3ccsc3)C(=O)N2[C@H]1C(=O)O [TICARCILLIN]
MIC (Escherichia coli [9]): 16 µg/mL
MIC (Pseudomonas aeruginosa [4]): ≥ 512 µg/mL
MIC (Escherichia coli [1]): ≥ 512 µg/mL
MIC (Escherichia coli [2]): 2 µg/mL (≈ 5.2 µM)
MIC (Escherichia coli [3]): ≥ 512 µg/mL
MIC (Escherichia coli [10]): 32 µg/mL
MIC (Escherichia coli [11]): 2 µg/mL
MIC (Pseudomonas aeruginosa [12]): ≥ 512 µg/mL

CO/N=C(\C(=O)N[C@@H]1C(=O)N2C(C(=O)O)=C(COC(C)=O)CS[C@H]12)c1csc(N)n1 [CEFOTAXIME]
MIC (Escherichia coli [1]): 4 µg/mL (≈ 8.78 µM)
MIC (Escherichia coli [2]): 0.12 µg/mL (≈ 0.263 µM)
MIC (Escherichia coli [3]): 8 µg/mL (≈ 17.6 µM)

CO/N=C(\C(=O)N[C@@H]1C(=O)N2C(C(=O)O)=C(CSc3nc(=O)c(O)nn3C)CS[C@H]12)c1csc(N)n1 [CEFTRIAXONE]
MIC (Escherichia coli [1]): 16 µg/mL (≈ 28.9 µM)
MIC (Escherichia coli [2]): 0.12 µg/mL (≈ 0.216 µM)
MIC (Escherichia coli [3]): 16 µg/mL (≈ 28.9 µM)

CC(C)(O/N=C(\C(=O)N[C@@H]1C(=O)N2C(C(=O)[O-])=C(C[n+]3ccccc3)CS[C@H]12)c1csc(N)n1)C(=O)O [CEFTAZIDIME]
MIC (Escherichia coli [9]): 16 µg/mL
MIC (Pseudomonas aeruginosa [4]): ≥ 512 µg/mL
MIC (Escherichia coli [1]): 256 µg/mL (≈ 468 µM)
MIC (Escherichia coli [2]): 0.5 µg/mL (≈ 0.915 µM)
MIC (Escherichia coli [3]): ≥ 512 µg/mL
MIC (Escherichia coli [5]): 0.5 µg/mL (≈ 0.915 µM)
MIC (Escherichia coli [10]): 16 µg/mL
MIC (Escherichia coli [11]): 0.5 µg/mL
MIC (Pseudomonas aeruginosa [6]): 256 µg/mL
MIC (Pseudomonas aeruginosa [12]): ≥ 512 µg/mL
MIC (Escherichia coli [7]): 16 µg/mL (≈ 29.3 µM)
MIC (Escherichia coli [8]): 4 µg/mL (≈ 7.32 µM)

N[C@@H](C(=O)N[C@@H]1C(=O)N2C(C(=O)O)=C(Cl)CS[C@H]12)c1ccccc1 [CEFACLOR ANHYDROUS]
MIC (Escherichia coli [1]): ≥ 512 µg/mL
MIC (Escherichia coli [2]): 4 µg/mL (≈ 10.9 µM)
MIC (Escherichia coli [3]): ≥ 512 µg/mL

C[C@@H](O)[C@H]1C(=O)N2C(C(=O)O)=C(S[C@@H]3CN[C@H](C(=O)N(C)C)C3)[C@H](C)[C@H]12 [MEROPENEM]
MIC (Pseudomonas aeruginosa [4]): 32 µg/mL (≈ 83.4 µM)
MIC (Escherichia coli [1]): ≤ 0.06 µg/mL
MIC (Escherichia coli [2]): ≤ 0.06 µg/mL
MIC (Escherichia coli [3]): ≤ 0.06 µg/mL

CC1(C)S[C@@H]2[C@H](NC(=O)[C@H](N)c3ccc(O)cc3)C(=O)N2[C@H]1C(=O)O [AMOXICILLIN]
MIC (Escherichia coli [9]): 32 µg/mL
MIC (Escherichia coli [1]): ≥ 512 µg/mL
MIC (Escherichia coli [2]): 2 µg/mL (≈ 5.47 µM)
MIC (Escherichia coli [3]): ≥ 512 µg/mL
MIC (Escherichia coli [10]): 64 µg/mL
MIC (Escherichia coli [11]): 2 µg/mL

C[C@@H](O)[C@H]1C(=O)N2C(C(=O)O)=C(SCCNC=N)C[C@H]12 [IMIPENEM ANHYDROUS]
MIC (Pseudomonas aeruginosa [4]): 16 µg/mL (≈ 53.4 µM)
pIC50 (Beta-lactamase GES-13): 6.82
MIC (Pseudomonas aeruginosa [6]): 16 µg/mL

CO/N=C(\C(=O)N[C@@H]1C(=O)N2C(C(=O)[O-])=C(C[N+]3(C)CCCC3)CS[C@H]12)c1csc(N)n1
MIC (Pseudomonas aeruginosa [4]): 64 µg/mL (≈ 133 µM)
MIC (Escherichia coli [1]): 1 µg/mL (≈ 2.08 µM)
